Series [1] in a line: Overall elimination rate in rat. Format: ADME, organism-based. The following applies: in vivo, read-out: ke (converted). The essentials:
(§1)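 Male Sprague-Dawley rats received the SA sodium salt, 50 mg/kg, into the tail vein within 1 min. Tail-artery blood was sampled over time and plasma separated by centrifugation. Unmetabolized and total SA were assayed by modified Bratton-Marshall before and after hydrolysis of N4 metabolites. ke (or kC,U for unchanged drug) was obtained by computer fitting to a one-compartment model. Vc = dose / extrapolated initial plasma concentration.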

Series [2] is described as follows: Total clearance from the body in rat. The series is classed as ADME, organism-based. The following applies: in vivo, read-out: ClT.
Series [3] is described as follows: Half life in rat. The series is classed as ADME, organism-based. The following applies: in vivo. The gist of the method:
as §1

The nature of series [4]: Acid dissociation constant. The series is classed as ADME. The gist of the method:
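pKa of the sulfapyridine acidic NH measured spectrophotometrically.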

The species named for series [5] is Rattus norvegicus. Description: Apparent volume of distribution was determined in rat. Format: ADME, organism-based. The following applies: in vivo. The essentials:
as §1

The species entered for series [6] is Rattus norvegicus. The series can be described thus: Affinity for protein binding expressed as association constant in fresh rat serum. Format: ADME, organism-based. The essentials:
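Sulfapyridines added to freshly prepared rat serum at 100-600 µmol/L in 100 µmol/L steps. Samples ultracentrifuged 10 h at 45000 rpm (g = 150000), 37 °C. Unbound drug in the top protein-free layer measured photometrically by Bratton-Marshall. Total drug measured before centrifugation, with controls correcting for sedimentation of unbound drug. Bound = total − free; Kassoc from a Scatchard plot.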

Series [7] in a line: Renal clearance from the body in rat. Particulars: in vivo, read-out: CL_renal. Format: ADME, organism-based, Kidney. The gist of the method:
(§2)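 Drug solutions were infused into rats at 1.9 mL/h, with plasma and urine concentrations measured simultaneously over time. Clearance = urine concentration × urine volume per minute / plasma concentration. Inulin and PAH clearances were also determined. Urine pH was set with NH4Cl (pH 5-6) or NaHCO3 (pH 7.8), compared with normal pH 6.8.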

The species entered for series [8] is Rattus norvegicus. The series can be described thus: Metabolic clearance from the body in rat. The series is classed as ADME, organism-based. Particulars: in vivo. The gist of the method:
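Metabolic clearance calculated as total clearance minus renal clearance. Plasma levels were measured before and after hydrolysis of N4-acetyl metabolites.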

Series [9] can be described thus: First order rate of elimination of unchanged drug in rat. Particulars: in vivo, read-out: kC,U (converted). Format: ADME, organism-based. The gist of the method:
as §1

Series [10] in a line: Renal clearance from the body. The series is classed as ADME, organism-based, Kidney. Particulars: in vivo; read-out: CL_renal. The essentials:
as §2

The nature of series [11]: Half life was determined. Format: ADME. Particulars: rat.

Structures are written as SMILES.

A word on the half-life: it is the time needed for the level to fall by half in the phase considered. A higher half-life goes with slow decline. A word on the pKa: it is the pH at which an ionisable group is half protonated. High values mean a weaker acid or stronger base, low ones a stronger acid or weaker base. Consider `Cc1ccnc(NS(=O)(=O)c2ccc(N)cc2)c1`, for which the k el in series [1] was 0.000161 s⁻¹. For the same compound, the clearance in series [2] is 1.38 mL/min. In [3], this compound gave a half-life of 1.19 h. The compound also displayed a pKa in series [4] of 9.01. The Vc in the series filed under Rattus norvegicus [5] was 142.8 mL. Also, the K ass in the series listed under Rattus norvegicus [6] was 6606 l M-1.
Consider `Cc1cc(C)nc(NS(=O)(=O)c2ccc(N)cc2)c1`, for which the values for the k el in series [1] and in series [9] were 0.00016 s⁻¹ and 0.000117 s⁻¹, respectively. In series [2], the clearance was 1.76 mL/min. Also, in series [3], the half-life is 1.2 h. In series [4], the pKa stood at 9.54. Further, in [7], the CL renal was 1.28 mL/min. The Vc in the series listed under Rattus norvegicus [5] was determined as 183 mL. The same compound showed a ClM in the series filed under Rattus norvegicus [8] of 0.48 mL/min. In the series filed under Rattus norvegicus [6], the K ass was 5495 l M-1.
Regarding `Cc1cccnc1NS(=O)(=O)c1ccc(N)cc1`, in series [1], the k el was 0.000149 s⁻¹. Also, the clearance in [2] came out at 1.17 mL/min. Besides, the half-life in series [3] is 1.29 h. For the same compound, the pKa in series [4] is 8.74. Besides, the Vc in the series listed under Rattus norvegicus [5] was 131 mL. For the same compound, the K ass in the series listed under Rattus norvegicus [6] is listed as 1622 l M-1.
For `N#Cc1cccnc1NS(=O)(=O)c1ccc(N)cc1`, in series [1], the k el is 0.000133 s⁻¹. The clearance in series [2] was 0.77 mL/min. The compound further gave a half-life in series [3] of 1.44 h. In addition, the pKa in [4] amounted to 5.25. The Vc in the series filed under Rattus norvegicus [5] came out at 96.7 mL. Besides, in the series listed under Rattus norvegicus [6], the K ass is given as 1820 l M-1.
Consider `Nc1ccc(S(=O)(=O)Nc2ncc(Br)cc2Br)cc1`, for which the k el was 8.89e-06 s⁻¹ in [1] and 5.56e-06 s⁻¹ in series [9]. Moreover, the CL renal in [10] worked out at 0.03 mL/min. The clearance in [2] came out at 0.048 mL/min. Also, the half-life in series [3] was 21.6 h. Besides, the pKa in series [4] worked out at 5.78. Besides, the Vc in the series filed under Rattus norvegicus [5] is 90.3 mL. In the series filed under Rattus norvegicus [8], this compound came in with a ClM of 0.02 mL/min. Besides, the K ass in the series listed under Rattus norvegicus [6] is given as 13800 l M-1.
Turning to `COc1cccnc1NS(=O)(=O)c1ccc(N)cc1`, the k el in series [1] is 0.000151 s⁻¹. Moreover, the clearance in series [2] stood at 0.91 mL/min. In [3], this compound had a half-life of 1.27 h. The pKa in series [4] was determined as 8.07. The Vc in the series filed under Rattus norvegicus [5] came to 100.3 mL. For the same compound, the K ass in the series filed under Rattus norvegicus [6] was 2399 l M-1.
With `Nc1ccc(S(=O)(=O)Nc2ccccn2)cc1` [SULFAPYRIDINE], the k el in series [1] was 0.000131 s⁻¹; in series [9], 9.72e-05 s⁻¹. In addition, the clearance in series [2] was 1.79 mL/min. This compound showed a half-life in [3] of 1.47 h. The same compound came in with a pKa in series [4] of 8.54. Also, in series [7], the CL renal amounted to 1.33 mL/min. Besides, in the series filed under Rattus norvegicus [5], the Vc came out at 229 mL. For the same compound, the ClM in the series listed under Rattus norvegicus [8] is 0.46 mL/min. Further, the K ass in the series listed under Rattus norvegicus [6] is 4592 l M-1.
In the case of `Cc1cnc(NS(=O)(=O)c2ccc(N)cc2)c(C#N)c1`, in [1], the k el was 8.83e-05 s⁻¹. Also, the clearance in [2] turned out to be 0.47 mL/min. The half-life in [3] is 2.18 h. Besides, the pKa in [4] was determined as 5.35. Moreover, the Vc in the series filed under Rattus norvegicus [5] was found to be 89.7 mL. Further, in the series listed under Rattus norvegicus [6], the K ass was 10965 l M-1.
With `Cc1cccc(NS(=O)(=O)c2ccc(N)cc2)n1`, the k el in series [1] is 0.000102 s⁻¹. In series [11], this compound gave a half-life of 1.88 h. In addition, in series [2], the clearance was 1.04 mL/min. Besides, the pKa in series [4] came out at 9.2. The Vc in the series listed under Rattus norvegicus [5] was 168.6 mL. Moreover, in the series filed under Rattus norvegicus [6], the K ass is on record as 5129 l M-1.
On to `Nc1ccc(S(=O)(=O)Nc2ccc(Br)cn2)cc1`, for which the k el in series [1] is 7.78e-06 s⁻¹; in series [9], 2.78e-06 s⁻¹. Further, the clearance in series [2] was 0.116 mL/min. This compound also had a half-life in series [3] of 24.8 h. This compound also displayed a pKa in [4] of 6.98. In series [7], the CL renal was 0.04 mL/min. Besides, the Vc in the series filed under Rattus norvegicus [5] was 247.1 mL. The same compound returned a ClM in the series filed under Rattus norvegicus [8] of 0.07 mL/min.
Turning to `Nc1ccc(S(=O)(=O)Nc2ncc(Cl)cc2Cl)cc1`, the figures for the k el in [1] and in series [9] were 8.89e-06 s⁻¹ and 8.33e-06 s⁻¹, respectively. Further, the clearance in [2] turned out to be 0.05 mL/min. The compound further gave a half-life in series [3] of 21.6 h. This compound also had a pKa in series [4] of 5.98. Also, in series [7], the CL renal is 0.05 mL/min. The Vc in the series filed under Rattus norvegicus [5] was 99.2 mL. This compound also registered a ClM in the series filed under Rattus norvegicus [8] of 0.03 mL/min. For the same compound, in the series filed under Rattus norvegicus [6], the K ass is listed as 12706 l M-1.
Turning to `Nc1ccc(S(=O)(=O)Nc2ncccc2Cl)cc1`, the k el in series [1] was 2.22e-05 s⁻¹. In series [2], the clearance was found to be 0.2 mL/min. Also, the half-life in [3] was 8.66 h. The pKa in series [4] is 6.8. Besides, the Vc in the series listed under Rattus norvegicus [5] amounted to 147.5 mL. The K ass in the series filed under Rattus norvegicus [6] is recorded as 13441 l M-1.
Turning to `Nc1ccc(S(=O)(=O)Nc2ccc([N+](=O)[O-])cn2)cc1`, the k el in [1] was 1.17e-05 s⁻¹. Also, the clearance in [2] stood at 0.135 mL/min. In addition, the half-life in series [3] was 16.5 h. The pKa in series [4] was determined as 5.56. Also, the Vc in the series filed under Rattus norvegicus [5] was 192.8 mL. For the same compound, the K ass in the series filed under Rattus norvegicus [6] is 20417 l M-1.
In the case of `CCOc1cccnc1NS(=O)(=O)c1ccc(N)cc1`, in series [1], the k el was 0.000138 s⁻¹. For the same compound, the clearance in series [2] turned out to be 0.81 mL/min. The compound further showed a half-life in [3] of 1.4 h. In series [4], the pKa was determined as 8.2. In the series listed under Rattus norvegicus [5], the Vc was determined as 98.3 mL. Further, the K ass in the series listed under Rattus norvegicus [6] is 4169 l M-1.
Regarding `Nc1ccc(S(=O)(=O)Nc2ccc(Cl)cn2)cc1`, the k el in [1] is 8.89e-06 s⁻¹; in series [9], 5.56e-06 s⁻¹. Also, the clearance in [2] amounted to 0.099 mL/min. The compound also showed a half-life in series [3] of 21.6 h. In series [4], this compound had a pKa of 7.04. For the same compound, the CL renal in [7] is 0.06 mL/min. For the same compound, the Vc in the series filed under Rattus norvegicus [5] was determined as 185.5 mL. The same compound returned a ClM in the series filed under Rattus norvegicus [8] of 0.04 mL/min. Besides, in the series listed under Rattus norvegicus [6], the K ass is reported as 25703 l M-1.
On to `CN(C)c1ccc(NS(=O)(=O)c2ccc(N)cc2)nc1`, for which the k el in series [1] was 9.25e-05 s⁻¹; in series [9], 6.39e-05 s⁻¹. For the same compound, in [2], the clearance worked out at 0.62 mL/min. Also, in series [3], the half-life was 2.08 h. In addition, the pKa in series [4] stood at 9.21. Also, the CL renal in series [7] worked out at 0.43 mL/min. For the same compound, the Vc in the series listed under Rattus norvegicus [5] stood at 111.2 mL. The same compound displayed a ClM in the series listed under Rattus norvegicus [8] of 0.19 mL/min. Also, the K ass in the series listed under Rattus norvegicus [6] is on record as 8511 l M-1.
Consider `Cc1cc(Cl)cnc1NS(=O)(=O)c1ccc(N)cc1`, for which the k el in series [1] was 2.36e-05 s⁻¹. Further, in series [2], the clearance amounted to 0.195 mL/min. The half-life in [3] is 8.15 h. For the same compound, the pKa in series [4] came out at 7.26. Further, the Vc in the series listed under Rattus norvegicus [5] was found to be 137.9 mL.
As for `Cc1ccc(NS(=O)(=O)c2ccc(N)cc2)nc1`, the k el in series [1] is 8.17e-05 s⁻¹. The clearance in series [2] is 1.15 mL/min. In addition, the half-life in [3] is 2.36 h. The pKa in series [4] was determined as 8.95. The Vc in the series listed under Rattus norvegicus [5] is 234 mL. In addition, in the series listed under Rattus norvegicus [6], the K ass is listed as 9183 l M-1.
On to `Cc1cc(Br)cnc1NS(=O)(=O)c1ccc(N)cc1`, for which the k el in series [1] is 2.36e-05 s⁻¹. The clearance in series [2] amounted to 0.2 mL/min. The compound also had a half-life in series [3] of 8.15 h. The same compound had a pKa in series [4] of 7.19. Also, the Vc in the series filed under Rattus norvegicus [5] worked out at 142.6 mL. For the same compound, the K ass in the series listed under Rattus norvegicus [6] is given as 5888 l M-1.

For the origin of these results see ChEMBL document CHEMBL1121446, “Quantitative structure-pharmacokinetic relationships derived on antibacterial sulfonamides in rats and its comparison to quantitative structure-activity relationships” (J Med Chem, 1980).
